Experimental data collected from several papers.
Lines come from different studies, so protocols differ.
Sample: plasma

CCOCC(=O)N1CCC[C@H](C(=O)NCc2nc(-c3ccc(C)nc3)cs2)C1
half-life (male Sprague-Dawley rat; oral, 3 mg/kg): 1.9 h

C=CC(=O)N1CCC([C@@H]2CCNc3c(C(N)=O)c(-c4ccc(Oc5ccccc5)cc4)nn32)CC1
half-life (Sprague-Dawley rat; oral, 16 mg/kg): 2.24 h

CNS(=O)(=O)c1ccc(Nc2ncc(C(F)(F)F)c(N3CCC(C)(O)CC3)n2)c(C)c1
half-life (rat; intravenous, 2 mg/kg): 0.7 h

Cc1nc(Nc2ncc(C(=O)Nc3c(C)cccc3Cl)s2)cc(N2CC[C@H](N)C2)n1
half-life (male Sprague-Dawley rat; intravenous, 1 mg/kg): 3.8 h

COc1ccc(N(Cc2csc(-c3ccccc3)n2)C(=O)CCCCCC(=O)NO)cc1
half-life (female Sprague-Dawley rat; intravenous, 5 mg/kg): 0.63 h

COc1cc(C2C3=C(COC3=O)N(CCO)c3cc4c(cc32)CCC4)cc(OC)c1OC (stereo not shown)
half-life (female Sprague-Dawley rat; intraperitoneal, 50 mg/kg): 8.61 h

C[C@H]1CN(CC2CCN(c3ccc(C4CCC(=O)NC4=O)cc3F)CC2)CC[C@H]1NS(=O)(=O)c1ccc(Nc2ncc(C(F)(F)F)c(N3CCC[C@](C)(O)C3)n2)c(F)c1 (stereo partly shown)
half-life (rat; intravenous, 2 mg/kg): 4.6 h

C1=C/COCc2cc(ccc2OCCN2CCCC2)Nc2nccc(n2)-c2cccc(c2)COC/1
half-life (male Sprague-Dawley rat; oral, 36 mg/kg): 12.1 h

CCONC(=O)N1CCC[C@H](C(=O)NCc2nc(-c3ccc(C#N)cc3)cs2)C1
half-life (male Sprague-Dawley rat; intravenous, 1 mg/kg): 2.2 h

Cc1cc2c(C(N)=O)cccc2n1-c1nc2c(c(NCc3ccccc3)n1)CCCN2
half-life (male Sprague-Dawley rat; oral, 10 mg/kg, single dose): 1.2 h

C[C@]1(O)CCCN(c2nc(Nc3ccc(S(=O)(=O)N[C@H]4CC[C@H](CN5CCN(c6ccc(C7CCC(=O)NC7=O)cc6F)CC5)CC4)cc3F)ncc2C(F)(F)F)C1 (stereo partly shown)
half-life (rat; intravenous, 2 mg/kg): 3.7 h

COCC(=O)N1CCC[C@H](C(=O)NCc2nc(-c3ccc(C#N)cc3)cs2)C1
half-life (male Sprague-Dawley rat; intravenous, 1 mg/kg): 1.5 h

COc1cc(-c2cc(C(C)=O)n3ccccc23)c(OC)cc1Cn1ccnc1
half-life (male Sprague-Dawley rat; intravenous, 5 mg/kg): 0.75 h

Cc1cc(S(=O)(=O)NC2CC(N3CC[C@@H](OC4CN(c5cccc6c5n(C)c(=O)n6C5CCC(=O)NC5=O)C4)[C@H](F)C3)C2)ccc1Nc1ncc(C(F)(F)F)c(N2CCC[C@](C)(O)C2)n1 (stereo partly shown)
half-life (rat; intravenous, 2 mg/kg): 2.4 h

COc1ccc(-c2coc3cc(O)cc(O)c3c2=O)cc1
half-life (rat; intravenous, 2 mg/kg): 0.19 h

[2H]c1cc(C)c(NC(=O)c2cnc(Nc3cc(N4CCCCC4)nc(C)n3)s2)c(Cl)c1
half-life (male Sprague-Dawley rat; intravenous, 1 mg/kg): 1.7 h

CCCc1nc2c(C)cc(-c3nc4ccccc4n3C)cc2n1Cc1ccc(-c2ccccc2C(=O)O)cc1
half-life (male Sprague-Dawley rat; oral, 8 mg/kg, single dose): 6.84 h

CONC(=O)c1cccc2c1cc(C)n2-c1nc2c(c(NCc3ccccc3)n1)CCCN2
half-life (male Sprague-Dawley rat; oral, 10 mg/kg, single dose): 1.15 h

C[C@H]1CN(c2ccc(C3CCC(=O)NC3=O)cc2F)CCN1CC12CCC(NS(=O)(=O)c3ccc(Nc4ncc(C(F)(F)F)c(N5CCC[C@](C)(O)C5)n4)c(F)c3)(CC1)CO2 (stereo partly shown)
half-life (rat; intravenous, 2 mg/kg): 3.4 h

CCCCC(=O)Nc1ccc(-c2ccc3ncn(CCC)c(=O)c3c2)cn1
half-life (male rat; intravenous, 2.5 mg/kg): 0.582 h

Cn1c(=O)c2[nH]cnc2n(C)c1=O
half-life (male Sprague-Dawley rat; intravenous, 11.25 mg/kg): 4.81 h

C[C@H]1Oc2cc(cnc2N)-c2c(nn(C)c2C#N)CN(C)C(=O)c2ccc(F)cc21
half-life (male Sprague-Dawley rat; oral, 50 mg/kg, single dose): 17.6 h

CNS(=O)(=O)c1ccc(Nc2ncc(C(F)(F)F)c([C@H]3CC[C@@](C)(O)CC3)n2)c(C)c1
half-life (rat; intravenous, 2 mg/kg): 1.3 h

COCC(=O)N1CCC[C@H](C(=O)NCc2nc(-c3ccccc3)cs2)C1
half-life (male Sprague-Dawley rat; intravenous, 1 mg/kg): 6 h

CC(=O)c1c(C)c2cnc(Nc3ccc(N4CCNCC4)cn3)nc2n(C2CCCC2)c1=O
half-life (male Sprague-Dawley rat; intravenous, 5 mg/kg): 2.1 h

COc1nc(-c2cccc(-c3ccccc3)c2C)ccc1CNCCNC(=O)CCCCCCCCCCC(=O)N1CCN(CCNC(=O)c2cc3c(=O)n4cccc(C)c4nc3n(CCc3cccs3)c2=N)CC1
half-life (male Sprague-Dawley rat; intraperitoneal, 4 mg/kg): 4.7 h

CNS(=O)(=O)c1ccc(Nc2ncc(C(F)(F)F)c(N3CCC[C@](C)(O)C3)n2)c(C)c1
half-life (rat; intravenous, 2 mg/kg): 0.8 h

CC(C)(N)COCC(=O)N1CCC[C@H](C(=O)NCc2nc(-c3ccc(C(F)(F)F)cc3)cs2)C1
half-life (male Sprague-Dawley rat; oral, 3 mg/kg): 7.3 h

Cc1cc(S(=O)(=O)N[C@H]2CC[C@H](N3CCN(CC4CCN(c5cccc6c5n(C)c(=O)n6C5CCC(=O)NC5=O)CC4)CC3)CC2)ccc1Nc1ncc(C(F)(F)F)c(N2CCC[C@](C)(O)C2)n1 (stereo partly shown)
half-life (rat; intravenous, 2 mg/kg): 4.3 h

CCOCC(=O)N1CCC[C@H](C(=O)NCc2nc(-c3ccc(C#N)nc3)cs2)C1
half-life (male Sprague-Dawley rat; intravenous, 1 mg/kg): 1.8 h

O=C1CCC(N2Cc3cc(C4CCN(Cc5ccccc5)CC4)ccc3C2=O)C(=O)N1 (stereo not shown)
half-life (male Sprague-Dawley rat; intravenous, 1 mg/kg): 4.29 h
